Screening data as filed in PubChem BioAssay.
Sampled rows, rich in hits. Any-hit rate of the full collection: about 2.3%.
TRPC4 act – TRPC4 (mouse) channel activation. B-score at 10 µM. 310,000 compounds, 0.49% hits. HEK293 TRPC4beta/mu-opioid, Fluo4 calcium fluorescence; active compounds read high. Q9QUQ5;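 active = B-score above 5 SD of library B-scores, and initial fluorescence ratio not above library mean plus 5 SD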;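 note: positive B-score marks a calcium rise read as TRPC4 activation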
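System – HEK293 cells stably co-expressing mouse TRPC4beta and mu-opioid receptor · Signal – Fluo4 calcium-sensitive dye fluorescence, kinetic, 1 Hz baseline · Benchmarks – buffer (low) and maximal DAMGO (high) · Read-out – B score of integrated fluorescence ratio per well · Incubation – dye loading 45 min room temperature, 110 s kinetic read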
TRPC6 inh – blocks the mouse TRPC6 cation channel; 310,000 compounds, 1.1% hits; B-score at 10 µM; HEK293-TRPC6, membrane potential dye, ACh-evoked depolarization; active compounds read low; Q61143; AID 2553;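 active = B-score under library mean minus 3 SD, initial fluorescence not abnormally high, positive integrated signal ratio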;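 note: B-score derived from integrated fluorescence ratio over the kinetic read; more negative B-score means stronger inhibition of depolarization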
Target sequence (Q61143 whole entry, looked up): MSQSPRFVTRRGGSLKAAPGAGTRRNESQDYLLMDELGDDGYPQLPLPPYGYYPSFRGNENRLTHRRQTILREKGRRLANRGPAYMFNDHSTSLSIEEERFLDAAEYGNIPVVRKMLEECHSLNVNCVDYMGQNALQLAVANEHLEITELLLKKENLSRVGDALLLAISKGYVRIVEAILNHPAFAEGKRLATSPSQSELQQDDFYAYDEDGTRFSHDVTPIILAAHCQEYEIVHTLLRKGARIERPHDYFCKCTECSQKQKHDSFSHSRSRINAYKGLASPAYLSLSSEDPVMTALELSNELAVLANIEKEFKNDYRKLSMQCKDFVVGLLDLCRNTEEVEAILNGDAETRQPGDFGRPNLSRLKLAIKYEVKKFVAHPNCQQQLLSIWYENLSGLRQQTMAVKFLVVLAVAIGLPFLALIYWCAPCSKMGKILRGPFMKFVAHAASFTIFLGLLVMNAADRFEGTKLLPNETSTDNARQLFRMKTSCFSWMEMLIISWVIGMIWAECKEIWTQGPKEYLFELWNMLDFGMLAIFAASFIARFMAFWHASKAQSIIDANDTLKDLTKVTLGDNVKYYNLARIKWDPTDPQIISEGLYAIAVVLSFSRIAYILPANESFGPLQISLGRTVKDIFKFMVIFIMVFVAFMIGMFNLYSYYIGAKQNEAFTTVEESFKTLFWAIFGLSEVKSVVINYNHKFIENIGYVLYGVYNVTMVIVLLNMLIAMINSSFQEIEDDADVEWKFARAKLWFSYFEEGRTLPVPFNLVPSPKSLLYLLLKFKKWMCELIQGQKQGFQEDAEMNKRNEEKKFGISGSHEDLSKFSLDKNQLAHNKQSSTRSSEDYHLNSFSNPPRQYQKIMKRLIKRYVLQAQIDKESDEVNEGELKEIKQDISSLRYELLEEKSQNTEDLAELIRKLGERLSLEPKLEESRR
TRPC6 act – activators of mouse TRPC6 channel; Q61143; HEK293-TRPC6 membrane potential dye fluorescence; active compounds read high; B-score at 10 µM; 310,000 compounds, 0.13% hits;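 active = B-score of the integrated fluorescence ratio above library mean plus 3 SD, and starting fluorescence ratio within library mean plus 5 SD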;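 note: higher score means more depolarization so channel activation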
TRPC4 block – blocks the mouse TRPC4 cation channel; Q9QUQ5; HEK293 TRPC4beta/mu-opioid, DAMGO-evoked Fluo4 calcium flux; active compounds read low; B-score at 10 µM; 300,000 compounds, 0.39% hits;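 active = B-score over 3 SD under the library average, no early fluorescence shift, positive overall ratio signal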
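Assay system: Stable TRPC4beta/mu-opioid receptor HEK293 cells | Reagent: DAMGO in two steps, submaximal then maximal | Compound dosing: Single concentration per test compound | Signal: Fluo4 Ca2+ flux fluorescence | Evaluation: Per-well B score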
TRPC4 potent – TRPC4 (mouse) allosteric potentiation; HEK293 TRPC4beta/mu-opioid, DAMGO EC20, Fluo-4 Ca2+ flux; active compounds read high; AID 2227; 310,000 compounds, 0.42% hits; B-score at 10 µM; Q9QUQ5;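 active = B-score of calcium response area above 5 SD of library B-scores, with initial fluorescence ratio within 5 SD of library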;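 note: B-score of integrated fluorescence ratio over time as area under calcium response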
TRPC4 sel inh 2 – second check of whether TRPC6 inhibitors also affect mouse TRPC4 | shares compounds with TRPC6 inh | HEK293 TRPC4/MOR, membrane potential dye fluorescence; channel activated by saturating DAMGO dose | inhibition, % at 10 µM | 920 compounds, 42% hits | AID 2776;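 active = compounds whose fluorescence signal differed from control wells by over 3 SD, either direction, in both duplicate plates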
TRPC4 spec – tests whether TRPC6 inhibitors also affect mouse TRPC4; shares compounds with TRPC6 inh; HEK293 TRPC4/mu-opioid, membrane potential fluorescence; activity change, negative = inhibition, % at 10 µM; 920 compounds, 61% hits; AID 2777;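 active = rise or fall in signal beyond 3 SD of buffer-only wells in both replicate plates, either sign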;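 note: integrated kinetic ratio of fluorescence range over baseline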
HEK293 MPD ctr 2-1 – second check of TRPC6 inhibitor effects in parental HEK293 cells | shares compounds with TRPC6 inh | parental HEK293 membrane potential dye fluorescence; maximal acetylcholine challenge after compound addition | signal change vs control, % at 10 µM | 920 compounds, 31% hits;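 active = membrane potential signal moving either way by over 3 SD of the maximum-effect control, in both duplicate plates, meaning non-specific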
HEK293 MPD ctr-1 – parental HEK293 nonspecific activity of TRPC6 inhibitors; shares compounds with TRPC6 inh; parental HEK293 membrane potential dye fluorescence; membrane potential signal change, % at 10 µM; 920 compounds, 60% hits; AID 2780;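 active = membrane potential signal shifting up or down by more than 3 SD of buffer-only wells, on both duplicate plates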
HEK293 MPD ctr-2 – parental HEK293 nonspecific activity of TRPC6 modulators | shares compounds with TRPC6 inh | membrane potential dye fluorescence | membrane potential signal change, % at 10 µM | 2,400 compounds, 51% hits | AID 488924;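 active = membrane potential signal moves up or down beyond 5 SD from buffer-only wells, on both duplicate plates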
HEK293 MPD ctr 2-2 – second counter-screen for TRPC6 modulators: effect in parental HEK293 cells; shares compounds with TRPC6 inh; membrane potential dye fluorescence; after compound, maximal acetylcholine stimulation; inhibition, % at 10 µM; 2,400 compounds, 14% hits;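 active = membrane potential signal drops by more than 5 SD from the mean control signal, in both duplicate plates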;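 note: plate controls were acetylcholine ECmax control wells for no effect and buffer only wells for full effect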
TRPC4/MOR mod – tests whether TRPC6 modulators also affect mouse TRPC4; AID 488927; 2,400 compounds, 69% hits; shares compounds with TRPC6 inh; percent change from control (negative = decrease, positive = increase), % at 10 µM; HEK293 TRPC4/mu-opioid, membrane potential fluorescence;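 active = membrane potential signal moved up or down beyond 5 SD of buffer control wells, in both duplicate plates, actives on both sides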;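 note: plate controls were assay buffer wells for no effect and DAMGO maximal-effect wells for full effect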
TRPC4/MOR inh 2 – second selectivity test of TRPC6 modulators against mouse TRPC4; HEK293 TRPC4/mu-opioid, membrane potential dye fluorescence; stimulated with maximal-effect DAMGO; shares compounds with TRPC6 inh; 2,400 compounds, 55% hits; inhibition, % at 10 µM;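 active = drop in membrane potential signal beyond 5 SD of the control wells in both duplicate plates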;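 note: TRPC4 counter screen for TRPC6 hits run under conditions tuned for TRPC6 not TRPC4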
TRPC6 inh conf – mouse TRPC6 inhibitor confirmation; shares compounds with TRPC6 inh; HEK293-TRPC6, membrane potential dye, ACh-evoked depolarization; 3,300 compounds, 43% hits; inhibition, % at 10 µM; AID 488960;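 active = fluorescence ratio falls more than 5 SD below the full-stimulation control mean, in both duplicate runs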;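 note: integrated fluorescence ratio of peak minus minimum over baseline after agonist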
TRPC6 act confirm – confirmation of mouse TRPC6 activators; shares compounds with TRPC6 inh; HEK293-TRPC6 membrane potential dye fluorescence, FDSS; activation, % at 10 µM; 2,800 compounds, 11% hits;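 active = ratio signal rise beyond 5 SD above unstimulated control wells' mean, seen in both duplicate runs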;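 note: plate controls were buffer EC0 wells for no effect and acetylcholine ECmax response for full effect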
Active calls of the source: *; i = inactive; x = not tested or not shown.

SMILES	TRPC4 act	TRPC6 inh	TRPC6 act	TRPC4 block	TRPC4 potent	HEK293 MPD ctr-2	HEK293 MPD ctr 2-2	TRPC4/MOR mod	TRPC4/MOR inh 2	TRPC6 inh conf	TRPC6 act confirm	others
CN1CCN(c2nc(-c3ccccc3)ncc2S(=O)(=O)c2ccccc2)CC1	i	i	i	i	i	x	x	x	x	x	x
Cc1ccc(O)c(Nc2nc(-c3ccccc3)nc3ccccc23)c1	i	i	i	i	i	x	x	x	x	x	x
Cc1ccc2nc(-c3ccccc3)c(CC(=O)O)c(C(=O)O)c2c1	i	i	i	i	i	x	x	x	x	x	x
CC(C)(C)c1ccc(S(=O)(=O)/N=C2\C=C(NS(=O)(=O)c3ccccc3)C(=O)c3ccccc32)cc1	i	-6.09*	i	i	i	-153.0%*	77.0%*	-30.5%*	89.5%*	81.0%*	i
Cc1ccc(C)c(COc2coc(CN3CCN(C(=O)c4ccco4)CC3)cc2=O)c1	i	i	i	i	i	x	x	x	x	x	x
COc1cc(CN(C)c2ncnc3sccc23)ccc1OC(F)F	i	i	i	i	i	x	x	x	x	x	x
Cc1ccc(C(OCC(C)(C)C[N+](C)(C)C)c2ccccc2)cc1 (stereo not given)	i	-8.08*	i	i	i	x	x	x	x	i	i	TRPC4 sel inh 2=i;TRPC4 spec=i;HEK293 MPD ctr 2-1=19.0%*;HEK293 MPD ctr-1=i
O=C(NCc1ccc(F)cc1)C1CCCN(c2cnccn2)C1 (stereo not given)	i	i	i	i	i	x	x	x	x	x	x
Cc1nn(C)c(C(=O)N/N=C/c2ccc(C(F)(F)F)cc2)c1[N+](=O)[O-]	i	-5.78*	i	i	i	i	i	-13.5%*	i	i	i
COc1ccc(CNC(=O)C2=CC(c3ccc(OC)c(OC)c3)=NS(=O)(=O)N2C)cc1	i	i	i	i	i	x	x	x	x	x	x
CSc1nnc(C2CCN(CC(=O)Nc3ccccc3N3CCOCC3)CC2)n1C	i	i	i	i	i	x	x	x	x	x	x
CCc1ccc(-c2nc(CN3CCC(C(=O)NCCN(CC)c4ccccc4)CC3)c(C)o2)cc1	i	-5.57*	i	i	i	i	i	i	62.5%*	i	i
Cc1cc(C(=O)OCC(=O)NCc2ccc(Cl)cc2)c(C)o1	i	i	i	i	i	x	x	x	x	x	x
COCCCNc1cc(C)nc2ccccc12	i	-7.39*	i	-6*	i	-264.5%*	i	-49.5%*	63.0%*	i	i
O=C(Nc1cccc(F)c1)NC1CCN(Cc2ccccc2)CC1	i	i	i	i	i	x	x	x	x	x	x
